Data reported in ChEMBL document CHEMBL4359813, “Synthesis and antimycobacterial activity of imidazo[1,2-b][1,2,4,5]tetrazines” (2019).
Active and inactive are the calls of the source. No cut-off for these calls is given here.

Assays:
[1] = tested on: Mycolicibacterium smegmatis MC2 155; experiment: Inhibition of STPK in Mycobacterium smegmatis MC2 155 expressing aminoglycoside phophotransferase-8 assessed as growth inhibition at 25 nmol/disk after 18 hrs in presence of kanamycin by paper disk method
[2] = tested on: Mycolicibacterium smegmatis; experiment: Antimycobacterial activity against Mycobacterium smegmatis atR9 assessed as decrease in drug resistance development at 15 ug/disc after 2 to 3 days by paper disc method; assay type: functional, organism-based
Outline: (§1)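 Drug-resistant M. smegmatis mc2 155 mutants, isolated on M290 agar with 3.5-4× MIC of compound and resistance re-confirmed, grown in Middlebrook 7H9 (OADC, 0.1% Tween-80, 0.4% glycerol) to OD600 1.2. Diluted 1:9:10 culture:water:M290 and poured as top layer on M290 agar. Impregnated paper discs applied; 37 °C for 2–3 days. Halos measured to nearest 1 mm; triplicates, mean ± SD versus control strain.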

[3] = tested on: Mycolicibacterium smegmatis; experiment: Antimycobacterial activity against Mycobacterium smegmatis atR2 assessed as decrease in drug resistance development at 15 ug/disc after 2 to 3 days by paper disc method; assay type: functional, organism-based
Outline: (§2)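 Mutant M. smegmatis strains were grown in Middlebrook 7H9/OADC/Tween/glycerol to OD600 1.2. Cultures were diluted 1:9:10 (culture:water:M290) and overlaid on M290 agar. Commercial or impregnated paper discs were applied and plates incubated 2–3 days at 37 °C. Inhibition halos were measured to 1 mm, run in triplicate, mean ± SD.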

[4] = tested on: Mycolicibacterium smegmatis; experiment: Antimycobacterial activity against Mycobacterium smegmatis atR14 assessed as decrease in drug resistance development at 15 ug/disc after 2 to 3 days by paper disc method; assay type: functional, organism-based; outline: as §2
[5] = tested on: Mycolicibacterium smegmatis; experiment: Antimycobacterial activity against Mycobacterium smegmatis atR8 assessed as decrease in drug resistance development at 15 ug/disc after 2 to 3 days by paper disc method; assay type: functional, organism-based; outline: as §1
[6] = tested on: Mycolicibacterium smegmatis; experiment: Antimycobacterial activity against Mycobacterium smegmatis atR11 assessed as decrease in drug resistance development at 15 ug/disc after 2 to 3 days by paper disc method; assay type: functional, organism-based; outline: as §2
[7] = tested on: Mycolicibacterium smegmatis; experiment: Antimycobacterial activity against Mycobacterium smegmatis atR1 assessed as decrease in drug resistance development at 15 ug/disc after 2 to 3 days by paper disc method; assay type: functional, organism-based; outline: as §2
[8] = tested on: Mycolicibacterium smegmatis; experiment: Antimycobacterial activity against Mycobacterium smegmatis atR8 assessed as decrease in drug resistance development at 5 ug/disc after 2 to 3 days by paper disc method; assay type: functional, organism-based; outline: as §1
[9] = tested on: Mycolicibacterium smegmatis; experiment: Antimycobacterial activity against Mycobacterium smegmatis atR1 assessed as decrease in drug resistance development at 5 ug/disc after 2 to 3 days by paper disc method; assay type: functional, organism-based; outline: as §2
[10] = tested on: Mycolicibacterium smegmatis; experiment: Antimycobacterial activity against Mycobacterium smegmatis atR40 assessed as decrease in drug resistance development at 5 ug/disc after 2 to 3 days by paper disc method; assay type: functional, organism-based; outline: as §1
[11] = tested on: Mycolicibacterium smegmatis; experiment: Antimycobacterial activity against Mycobacterium smegmatis atR2 assessed as decrease in drug resistance development at 5 ug/disc after 2 to 3 days by paper disc method; assay type: functional, organism-based; outline: as §2
[12] = tested on: Mycolicibacterium smegmatis; experiment: Antimycobacterial activity against Mycobacterium smegmatis atR33 assessed as decrease in drug resistance development at 5 ug/disc after 2 to 3 days by paper disc method; assay type: functional, organism-based; outline: as §1
[13] = tested on: Mycolicibacterium smegmatis; experiment: Antimycobacterial activity against Mycobacterium smegmatis atR37 assessed as decrease in drug resistance development at 5 ug/disc after 2 to 3 days by paper disc method; assay type: functional, organism-based; outline: as §1
[14] = tested on: Mycolicibacterium smegmatis; experiment: Antimycobacterial activity against Mycobacterium smegmatis atR11 assessed as decrease in drug resistance development at 5 ug/disc after 2 to 3 days by paper disc method; assay type: functional, organism-based; outline: as §2
[15] = tested on: Mycolicibacterium smegmatis; experiment: Antimycobacterial activity against Mycobacterium smegmatis atR10 assessed as decrease in drug resistance development at 5 ug/disc after 2 to 3 days by paper disc method; assay type: functional, organism-based; outline: as §2
[16] = tested on: Mycolicibacterium smegmatis; experiment: Antimycobacterial activity against Mycobacterium smegmatis atR19 assessed as decrease in drug resistance development at 5 ug/disc after 2 to 3 days by paper disc method; assay type: functional, organism-based; outline: as §2
[17] = tested on: Mycolicibacterium smegmatis; experiment: Antimycobacterial activity against Mycobacterium smegmatis atR14 assessed as decrease in drug resistance development at 5 ug/disc after 2 to 3 days by paper disc method; assay type: functional, organism-based; outline: as §2
[18] = tested on: Mycolicibacterium smegmatis; experiment: Antimycobacterial activity against Mycobacterium smegmatis atR17 assessed as decrease in drug resistance development at 5 ug/disc after 2 to 3 days by paper disc method; assay type: functional, organism-based; outline: as §2
[19] = tested on: Mycolicibacterium smegmatis MC2 155; experiment: Inhibition of STPK in Mycobacterium smegmatis MC2 155 expressing aminoglycoside phophotransferase-8 assessed as growth inhibition at 350 microg/disk after 18 hrs by paper disk method

`CC(C)Sc1cnc2nnc(-n3ccnc3)nn12` was tested, and the inhibition zone (IZ) [1] was 13.8 mm.

With `CC[C@H]1OC(=O)[C@H](C)[C@@H](O[C@H]2C[C@@](C)(OC)[C@@H](O)[C@H](C)O2)[C@H](C)[C@@H](O[C@@H]2O[C@H](C)C[C@H](N(C)C)[C@H]2O)[C@](C)(O)C[C@@H](C)C(=O)[C@H](C)[C@@H](O)[C@]1(C)O` the Activity [2] was “inactive”, the Activity [3] was “inactive” and the Activity [4] was “inactive”. The Activity [5] was “inactive”, the Activity [6] was “inactive” and the Activity [7] was “inactive”.

With `NC[C@H]1O[C@H](O[C@H]2[C@H](O)[C@@H](O[C@H]3O[C@H](CO)[C@@H](O)[C@H](N)[C@H]3O)[C@H](N)C[C@@H]2N)[C@H](O)[C@@H](O)[C@@H]1O` the Activity [8] was “Active”, the Activity [9] was “Active” and the Activity [10] was “Active”. For the same compound, the Activity [11] was “Active”, the Activity [12] was “Active” and the Activity [13] was “Active”. The Activity [14] was “Active”, the Activity [15] was “Active” and the Activity [16] was “Active”. The Activity [17] was “Active”, the Activity [18] was “Active” and the inhibition zone (IZ) [19] was 9.3 mm.
